Results reported in ChEMBL document CHEMBL2413007, “Synthesis of polysubstituted benzofuran derivatives as novel inhibitors of parasitic growth” (Bioorg Med Chem, 2013).

What was measured:
[1] = system: Trypanosoma brucei gambiense; assay: Antitrypanosomal activity against Trypanosoma brucei gambiense Feo bloodstream form after 72 hrs by fluorescence assay; type: functional, organism-based
Method in brief: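 Bloodstream forms of strain Feo grown in HMI9 with 10% FCS, 37 °C, 5% CO₂. Log-phase cells harvested by centrifugation (3000g) and used at once, seeded at 3 × 10⁴ cells/ml. Inhibitor concentration series, final DMSO ≤1%. Resazurin added after 72 h (final 45 µM), fluorescence (ex 530/em 590 nm) read 4 h later. Inhibition relative to untreated parasites; triplicates, experiment repeated twice.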

Plasmodium falciparum = assay: Antiplasmodial activity against erythrocytic stages of chloroquine-resistant Plasmodium falciparum FcB1/Columbia incubated for 24 hrs followed by [3H]-hypoxanthine addition measured after 24 hrs by liquid scintillation spectrometry; type: functional, organism-based
Method in brief: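 Asynchronous FcB1/Colombia cultured on human erythrocytes in RPMI 1640 + 8% heat-inactivated human serum, 37 °C, 3% CO₂/6% O₂/91% N₂. DMSO stocks 10 mM, two-fold serial dilutions; 1% parasitaemia, 1% final haematocrit. 24 h drug exposure, then 0.5 µCi [³H]-hypoxanthine per well, 24 h more; freeze-thaw, filter harvest, scintillation counting versus untreated same-plate control. IC50 from concentration–response curve; mean ± SD of several independent experiments; chloroquine control.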

Compound	IC50 [1]	IC50 (Plasmodium falciparum)
COc1ccc(-c2oc3ccccc3c2C(=O)c2ccccc2)cc1	21.2 µM	> 50 µM
COc1ccc(-c2oc3ccccc3c2C(=O)c2ccc([N+](=O)[O-])cc2)cc1	> 50 µM	> 50 µM
COc1ccc(-c2oc3ccccc3c2C(=O)c2c(O)cc(OC)cc2OC)cc1	6.7 µM	> 25 µM
O=C(c1ccccc1)c1c(C2CC2)oc2ccccc12	20.9 µM	> 50 µM
O=C(c1ccccc1)c1c(-c2ccccc2)oc2ccccc12	15.5 µM	> 50 µM
O=C(c1ccc([N+](=O)[O-])cc1)c1c(-c2ccccc2)oc2ccccc12	> 50 µM	> 50 µM
COc1ccc(-c2oc3cccc(O)c3c2C(=O)c2ccccc2)cc1	6.5 µM	> 25 µM
COc1ccc(C(=O)c2c(-c3ccc(OC)cc3)oc3cccc(O)c23)cc1	7.7 µM	> 25 µM
COc1ccc(-c2oc3cccc(O)c3c2C(=O)c2cccc3ccccc23)cc1	4.2 µM	> 50 µM
CCOc1ccc2ccccc2c1C(=O)c1c(-c2ccc(OC)cc2)oc2cccc(O)c12	1.5 µM	> 25 µM
COc1ccc(C(=O)c2c(C3CC3)oc3cccc(O)c23)cc1	3.7 µM	> 50 µM
O=C(c1cccc2ccccc12)c1c(C2CC2)oc2cccc(O)c12	4.6 µM	> 50 µM
CCOc1ccc2ccccc2c1C(=O)c1c(C2CC2)oc2cccc(O)c12	2 µM	> 25 µM
COc1ccc(-c2oc3cccc(OC)c3c2C(=O)c2ccccc2)cc1	11.8 µM	> 50 µM
COc1ccc(C(=O)c2c(-c3ccc(OC)cc3)oc3cccc(OC)c23)cc1	8.3 µM	> 25 µM
COc1ccc(-c2oc3cccc(OC)c3c2C(=O)c2cccc3ccccc23)cc1	12.4 µM	> 50 µM
COc1ccc(-c2oc3cccc(OC)c3c2C(=O)c2ccc(Cl)cc2)cc1	5.5 µM	> 50 µM
COc1ccc(-c2oc3cccc(OC)c3c2C(=O)c2ccc(OC(=O)C(C)(C)C)c(OC)c2)cc1	8.4 µM	> 50 µM
COc1ccc(-c2oc3cccc(OC)c3c2C(=O)c2c(OC)cc(OC)cc2OC)cc1	> 50 µM	> 50 µM
COc1ccc(-c2cc3c(OC(=O)c4ccccc4)cccc3o2)cc1	3.2 µM	> 25 µM

Compound	IC50 [1]	IC50 (Plasmodium falciparum)
COc1ccc(C(=O)Oc2cccc3oc(-c4ccc(OC)cc4)cc23)cc1	1.8 µM	11.2 µM
COc1ccc(-c2cc3c(OC(=O)c4c(O)cc(OC)cc4OC)cccc3o2)cc1	> 50 µM	7.9 µM
COc1ccc(-c2cc3c(OC(=O)c4cccc5ccccc45)cccc3o2)cc1	14.9 µM	> 50 µM
CCOc1ccc2ccccc2c1C(=O)Oc1cccc2oc(-c3ccc(OC)cc3)cc12	7.7 µM	> 50 µM
COc1ccc(-c2cc3c(OC(=O)c4ccc(Cl)cc4)cccc3o2)cc1	1.5 µM	> 25 µM
COc1ccc(-c2cc3c(OC(=O)c4ccc([N+](=O)[O-])cc4)cccc3o2)cc1	1.7 µM	> 50 µM
O=C(Oc1cccc2oc(C3CC3)cc12)c1ccccc1	14.7 µM	> 50 µM
COc1ccc(C(=O)Oc2cccc3oc(C4CC4)cc23)cc1	2.7 µM	> 50 µM
O=C(Oc1cccc2oc(C3CC3)cc12)c1cccc2ccccc12	12.6 µM	> 50 µM
CCOc1ccc2ccccc2c1C(=O)Oc1cccc2oc(C3CC3)cc12	6.4 µM	> 25 µM
O=C(Oc1cccc2oc(C3CC3)cc12)c1ccc(Cl)cc1	7.1 µM	> 50 µM
O=C(Oc1cccc2oc(C3CC3)cc12)c1ccc([N+](=O)[O-])cc1	12.2 µM	> 50 µM
O=C(Oc1cccc2oc(-c3ccccc3)cc12)c1ccccc1	14 µM	> 25 µM
COc1ccc(C(=O)Oc2cccc3oc(-c4ccccc4)cc23)cc1	1.7 µM	> 25 µM
O=C(Oc1cccc2oc(-c3ccccc3)cc12)c1cccc2ccccc12	21.3 µM	> 25 µM
CCOc1ccc2ccccc2c1C(=O)Oc1cccc2oc(-c3ccccc3)cc12	6.7 µM	> 50 µM
O=C(Oc1cccc2oc(-c3ccccc3)cc12)c1ccc(Cl)cc1	1.6 µM	> 25 µM
O=C(Oc1cccc2oc(-c3ccccc3)cc12)c1ccc([N+](=O)[O-])cc1	1.8 µM	> 25 µM
Cc1cc(C)cc(-c2cc3c(OC(=O)c4ccccc4)cccc3o2)c1	2 µM	6 µM
N=C(N)c1ccc(OCCCCCOc2ccc(C(=N)N)cc2)cc1 [PENTAMIDINE]	0.011 µM	–
